Here are results for one molecule from ChEMBL document CHEMBL4480426, “Novel multi-target directed ligands based on annelated xanthine scaffold with aromatic substituents acting on adenosine receptor and monoamine oxidase B. Synthesis, in vitro and in silico studies” (Bioorg Med Chem, 2019).

In one assay the target is T1, Adenosine receptor A3 (Homo sapiens, UniProt P0DMS8).
T1 sequence (P0DMS8 whole entry): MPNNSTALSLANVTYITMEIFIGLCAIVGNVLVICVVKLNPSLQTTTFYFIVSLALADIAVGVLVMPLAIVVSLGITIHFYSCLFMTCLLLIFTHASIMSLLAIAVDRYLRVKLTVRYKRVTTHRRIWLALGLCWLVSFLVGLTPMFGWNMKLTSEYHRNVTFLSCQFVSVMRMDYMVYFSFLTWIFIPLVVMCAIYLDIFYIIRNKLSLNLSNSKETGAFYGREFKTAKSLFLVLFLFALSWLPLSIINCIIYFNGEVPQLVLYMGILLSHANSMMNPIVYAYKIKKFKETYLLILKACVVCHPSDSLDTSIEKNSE
As to the kind of experiment: Displacement of [3H]PSB11 from recombinant human adenosine A3 receptor expressed in CHO cells. The assay is classed as cell-based. Background: Loss of bound radioactivity is the signal in a displacement assay; it reports binding, not function.

The target of assay [1] is T2, Amine oxidase [flavin-containing] B (Homo sapiens, UniProt P27338).
T2 sequence (P27338 whole entry): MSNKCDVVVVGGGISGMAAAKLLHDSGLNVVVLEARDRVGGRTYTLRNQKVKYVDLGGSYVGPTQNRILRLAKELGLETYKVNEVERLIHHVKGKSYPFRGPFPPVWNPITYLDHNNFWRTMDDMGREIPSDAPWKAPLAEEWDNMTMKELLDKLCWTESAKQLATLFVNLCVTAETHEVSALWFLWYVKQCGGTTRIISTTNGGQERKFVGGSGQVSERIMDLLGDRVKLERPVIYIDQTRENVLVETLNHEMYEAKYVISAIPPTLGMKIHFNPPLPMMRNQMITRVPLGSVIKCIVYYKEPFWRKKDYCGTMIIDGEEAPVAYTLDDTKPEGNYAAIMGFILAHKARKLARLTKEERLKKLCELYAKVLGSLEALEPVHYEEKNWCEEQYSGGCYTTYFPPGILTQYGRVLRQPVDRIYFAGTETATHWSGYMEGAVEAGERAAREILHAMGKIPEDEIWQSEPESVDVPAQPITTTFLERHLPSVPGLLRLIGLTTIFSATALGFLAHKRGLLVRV
As to the kind of experiment: Inhibition of recombinant human MAOB expressed in baculovirus infected BTI insect cells using p-tyramine as substrate preincubated for 30 mins followed by substrate addition and measured over 45 mins by horseradish peroxidase-Amplex Red-coupled fluorometric assay. The essentials:
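Human recombinant MAO-A or MAO-B enzyme. Activity detected fluorometrically with the Amplex Red monoamine oxidase assay.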

A short description of assay [2]: Antioxidant activity assessed as increase in total ferric ion reducing activity at 1000 uM using FeCl3.6H2O and TPTZ incubated for 10 mins under dark condition by FRAP assay relative to control. The format is functional. The arrangement: scale not given: the % may be the effect or the level left. The essentials:
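FRAP reagent made by mixing 10 parts 300 mM acetate buffer pH 3.6, 1 part 10 mM TPTZ in 40 mM HCl and 1 part 20 mM FeCl3·6H2O. Reagent mixed with compound solution, 10 min at room temperature in the dark. Ferrous-TPTZ complex read at 593 nm. Result is absorbance increase versus solvent sample. FeSO4·7H2O standard curve, 37.5–1200 μM.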

Another assay relates to Brain. As to the kind of experiment: Antioxidant activity in rat brain homogenate assessed as inhibition of FeCl2/ascorbic acid-induced lipid peroxidation by measuring reduction in TBARS level at 1000 uM preincubated for 5 mins followed by FeCl2/ascorbic acid addition and measured after 30 mins relative to control. The format is functional, tissue-based. Also on record: scale not given: the % may be the effect or the level left. The essentials: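 Rat brain homogenate in 0.9% saline, 10 mg tissue/ml, preincubated 5 min at 37 °C with compound or vehicle. Peroxidation started with 0.5 mM FeCl2 plus 2 mM ascorbic acid (added-solution concentrations). After 30 min, stopped with 0.2% BHT. Thiobarbituric acid reagent added, heated 15 min in boiling water, TBARS extracted into n-butanol and read at 532 nm. Carvedilol as reference.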

What is called Ki is a dissociation constant, usually derived from enzyme kinetics or from competition with a known ligand. For orientation: IC50 means the concentration that inhibits the measured activity by half. As for `Cn1c(=O)c2c(nc3n2CCCCN3Cc2ccc(Cl)c(Cl)c2)n(C)c1=O`, on Adenosine receptor A3, the Ki was > 1000 nM. For the same molecule, the half-inhibitory concentration (IC50) in assay [1] turned out to be 83 nM. The Activity in assay [2] amounted to 0.59%; in the assay with Brain, 16.6%.
